For orientation: IC50 means the concentration needed to halve the response being measured. Broadly, the Kd is the free concentration of one partner at which half of the binding sites on the other are occupied at equilibrium, for simple one-to-one binding.

Three molecules from ChEMBL document CHEMBL1150238, “Podophyllotoxin directly binds a hinge domain in E2 of HPV and inhibits an E2/E7 interaction in vitro” (Bioorg Med Chem, 2008) can be followed below.

Calls of active or inactive are those of the source. No cut-off for these calls is given here.

Assay [1] is described as follows: Cytotoxicity against mouse L210 cells after 48 hrs. The following applies: L210, 48 h. Type of assay: functional, cell-based. Put shortly: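 Cells seeded at 1.0 × 10⁴ per 100 µL and preincubated 24 h at 37 °C, 5% CO2. They were then exposed to graded compound concentrations for 48 h. WST-8 reagent added for 4 h, and absorbance read at 450 nm.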
The target in assay [2] is T1, Regulatory protein E2 (Human papillomavirus type 1a, UniProt P03118).
T1 sequence (P03118 whole entry): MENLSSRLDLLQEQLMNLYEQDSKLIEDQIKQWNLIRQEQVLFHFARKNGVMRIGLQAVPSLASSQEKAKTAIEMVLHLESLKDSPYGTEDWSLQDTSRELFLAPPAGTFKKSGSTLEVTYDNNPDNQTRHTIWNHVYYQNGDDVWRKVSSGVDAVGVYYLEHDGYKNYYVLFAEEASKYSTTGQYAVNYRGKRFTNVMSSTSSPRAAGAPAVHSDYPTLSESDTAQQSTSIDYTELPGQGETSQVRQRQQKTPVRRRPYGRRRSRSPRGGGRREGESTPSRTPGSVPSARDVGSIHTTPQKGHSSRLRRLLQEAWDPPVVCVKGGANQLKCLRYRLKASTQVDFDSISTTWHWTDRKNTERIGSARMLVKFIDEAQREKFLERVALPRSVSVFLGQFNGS
Briefly: Binding affinity to HPV1a recombinant E2 protein by surface plasmon resonance method. Put shortly:
(§1)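 E2 proteins (full-length and HPV 1a domain constructs, FLAG-tagged) expressed in E. coli with 1 mM IPTG induction for 3 h and purified by FPLC. Proteins amine-coupled to sensor chip (EDC/NHS activation, 10 mM acetate pH 4.0–6.0, ethanolamine block). PT flowed at various concentrations in PBS pH 7.4, 0.005% Tween20, 5% glycerol, 5% DMSO, 20–30 µL/min, 25 °C. Reference flow cell subtracted, KD derived; replicates over two times.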

Assay [3] addresses T2, Regulatory protein E2 (Human papillomavirus type 1a) (UniProt P03118).
T2 sequence (whole entry): T1 sequence (P03118 whole entry)
The assay can be described thus: Inhibition of HPV1a E2-E7 protein interaction at 250 uM assessed as rate of E2 binding to E7 protein by surface plasmon resonance method. Details: scale not given: the % may be the effect or the level left. Put shortly:
(§2)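 SPR competition format: E2 protein at 0.1 µM was mixed with PT in 5% DMSO and injected at 30 µL/min, 25 °C. Bound E2 amount was compared at 115 s after injection. Buffer alone and PT without E2 served as sensorgram controls.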
(SPR reads the build-up and loss of mass on a sensor chip optically.)

The target of assay [4] is T2, Regulatory protein E2 (Human papillomavirus type 1a). Briefly: Inhibition of HPV1a E2-E7 protein interaction at 500 uM assessed as rate of E2 binding to E7 protein by surface plasmon resonance method. More on the design: scale not given: the % may be the effect or the level left. Put shortly: as §2
Assay [5] concerns the target T1, Regulatory protein E2. Briefly: Binding affinity to HPV1a recombinant E2 protein DNA binding domain by surface plasmon resonance assay. The essentials:
as §1

In assay [6] the target is T3, Regulatory protein E2 (Human papillomavirus 16, UniProt P03120).
T3 sequence (P03120 whole entry): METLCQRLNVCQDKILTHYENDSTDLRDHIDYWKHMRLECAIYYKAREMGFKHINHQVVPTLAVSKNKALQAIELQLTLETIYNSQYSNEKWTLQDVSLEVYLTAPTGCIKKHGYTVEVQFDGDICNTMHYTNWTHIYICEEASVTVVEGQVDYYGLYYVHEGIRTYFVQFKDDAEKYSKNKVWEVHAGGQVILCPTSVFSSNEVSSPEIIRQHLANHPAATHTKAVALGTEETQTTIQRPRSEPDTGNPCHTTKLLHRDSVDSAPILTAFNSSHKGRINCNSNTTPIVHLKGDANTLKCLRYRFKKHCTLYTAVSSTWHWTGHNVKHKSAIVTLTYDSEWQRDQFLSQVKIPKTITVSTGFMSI
The assay can be described thus: Binding affinity to HPV16 recombinant E2 protein by surface plasmon resonance method. The essentials:
as §1

The target of assay [7] is T1, Regulatory protein E2. Briefly: Binding affinity to HPV1a recombinant E2 protein activator domain by surface plasmon resonance assay. The essentials: as §1
Assay [8] addresses T2, Regulatory protein E2 (Human papillomavirus type 1a). Briefly: Inhibition of HPV1a recombinant E2 protein-DNA interaction by electron mobility shift assay.
The target in assay [9] is T1, Regulatory protein E2. Briefly: Binding affinity to HPV1a recombinant E2 protein hinge domain by surface plasmon resonance assay. Put shortly:
as §1

Assay [10] addresses T4, Regulatory protein E2 (human papillomavirus 11, UniProt P04015).
T4 sequence (P04015 whole entry): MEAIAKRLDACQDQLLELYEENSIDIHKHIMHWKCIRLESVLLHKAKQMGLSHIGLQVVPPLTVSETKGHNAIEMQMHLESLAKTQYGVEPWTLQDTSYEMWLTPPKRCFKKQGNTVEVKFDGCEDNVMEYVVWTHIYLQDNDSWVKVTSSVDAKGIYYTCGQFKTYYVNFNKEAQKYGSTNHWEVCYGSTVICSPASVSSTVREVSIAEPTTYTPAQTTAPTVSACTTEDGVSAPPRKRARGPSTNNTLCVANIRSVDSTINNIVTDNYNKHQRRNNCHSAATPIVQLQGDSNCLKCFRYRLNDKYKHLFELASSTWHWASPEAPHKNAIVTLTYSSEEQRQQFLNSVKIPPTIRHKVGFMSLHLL
Briefly: Binding affinity to HPV11 recombinant E2 protein by surface plasmon resonance method. The essentials:
as §1

In assay [1], `COc1cc([C@@H]2c3cc4c(cc3[C@H](OC(=O)CCCCCNC(=O)CCCC[C@@H]3SC[C@@H]5NC(=O)N[C@@H]53)[C@H]3COC(=O)[C@H]23)OCO4)cc(OC)c1OC` displayed an IC50 of 400 nM.
Regarding `COc1cc([C@@H]2c3cc4c(cc3[C@@H](O[C@@H]3O[C@@H]5CO[C@@H](C)O[C@H]5[C@H](O)[C@H]3O)[C@H]3COC(=O)[C@H]23)OCO4)cc(OC)c1O` [ETOPOSIDE], the Kd at Regulatory protein E2 [2] was 210 µM. The Activity in [3] was 82%.
Consider `COc1cc([C@@H]2c3cc4c(cc3[C@H](O)[C@H]3COC(=O)[C@H]23)OCO4)cc(OC)c1OC` [PODOFILOX], for which the Activity in assay [4] was found to be 49.1%; in [3], 60.6%. In addition, the dissociation constant (Kd) was greater than 400 µM on Regulatory protein E2 [5]; 70.5 µM at Regulatory protein E2 [6]; greater than 400 µM at Regulatory protein E2 [7]; 24.1 µM on Regulatory protein E2 [2]; 1050 nM at Regulatory protein E2 [9]; 20.1 µM at Regulatory protein E2 [10]. This molecule also yielded an IC50 in [1] of 7 nM. In [8], the result was inactive.
